Results on one molecule are retold here after ChEMBL document CHEMBL1142894, “Preparation of 5-aryl-3-alkylthio-l,2,4-triazoles and corresponding sulfones with antiinflammatory-analgesic activity” (Bioorg Med Chem, 2007).

By inhibition in vivo is commonly meant the change of the read-out against control, counted positive when it falls. A high value points to strong suppression.

The test system of data set [1] is Mus musculus. In words: Inhibition of carrageenan-induced paw edema in Swiss albino mouse at 50 mg/kg, po after 270 mins relative to control. The class given is functional. The note with it: 4.5 h. The essentials: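 Mice, n = 6 per group. Test agent given orally as a suspension in 0.5% sodium CMC in distilled water; controls received vehicle only. Afterwards, 0.5 mg/25 ll carrageenan in saline (154 mM NaCl) injected subplantar into the right hind paw, saline into the left. Right-minus-left footpad thickness measured by dial gauge caliper every 90 min for 6 h. Inhibition is relative to vehicle-control group means.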
In general terms: Carrageenan injected into the paw causes an acute inflammation.

The subject of data set [2] is Mus musculus. In words: Inhibition of carrageenan-induced paw edema in Swiss albino mouse at 25 mg/kg, po after 270 mins relative to control. The note with it: 4.5 h. Format: functional. The essentials:
(§1)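 Oral dosing in 0.5% CMC; vehicle to controls. Then carrageenan (0.5 mg/25 ll, freshly suspended in 154 mM saline) injected into the right hind paw subplantar tissue; saline into the left paw. Right-left footpad thickness difference measured by dial gauge calliper every 90 min over 6 h. Inhibition % is relative to vehicle control. n = 6; mean ± SEM.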

Data set [3] concerns Mus musculus. Kind of data set: Antiinflammatory activity against carrageenan-induced paw edema in Swiss albino mouse assessed as swelling thickness at 25 mg/kg, po after 270 mins. Format: functional. The essentials:
as §1

Data set [4] concerns Mus musculus. Kind of data set: Antiinflammatory activity against carrageenan-induced paw edema in Swiss albino mouse assessed as swelling thickness at 50 mg/kg, po after 270 mins. Format: functional. The essentials: as §1
Data set [5] has as its system Mus musculus. In words: Antiinflammatory activity against carrageenan-induced paw edema in Swiss albino mouse assessed as swelling thickness at 200 mg/kg, po after 180 mins. Format: functional. The essentials:
as §1

In data set [6] the test system is Mus musculus. Kind of data set: Inhibition of carrageenan-induced paw edema in Swiss albino mouse at 50 mg/kg, po after 180 mins relative to control. The class given is functional. The note with it: 3 h. The method, boiled down: as §1
Data set [7] deals with Mus musculus. In words: Gastric-ulcerogenic effect in Swiss albino mouse assessed as lesions at 100 mg/kg, po. The class given is functional, organism-based. Further details: dose 100 mg/kg. The essentials:
(§2)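 Mice killed under deep ether anesthesia 3 h after the writhing test; the oral dose in 0.5% CMC was the one used in that test. Stomachs removed, opened along the great curvature and examined under a dissecting microscope for lesions or bleeding. Reported as ratio of ulceration; n = 6.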

Data set [8] relates to Mus musculus. In words: Antiinflammatory activity against carrageenan-induced paw edema in Swiss albino mouse assessed as swelling thickness at 100 mg/kg, po after 360 mins. Format: functional. The essentials:
as §1

The subject of data set [9] is Mus musculus. Kind of data set: Inhibition of carrageenan-induced paw edema in Swiss albino mouse at 100 mg/kg, po after 360 mins relative to control. Format: functional. The note with it: 6 h. The method, boiled down:
as §1

The test system of data set [10] is Mus musculus. In words: Inhibition of p-benzoquinone-induced writhing in Swiss albino mouse at 25 mg/kg, po relative to control. Format: functional. The essentials:
(§3)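 Mice, n = 6 per group, dosed orally with a suspension in 0.5% sodium CMC. 60 min later, 0.1 ml/10 g of 2.5% […] p-benzoquinone in distilled water given ip. Abdominal writhes counted per animal for 15 min, starting 5 min after injection. Expressed as % change in mean writhing count versus vehicle controls.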

Data set [11] relates to Mus musculus. In words: Inhibition of carrageenan-induced paw edema in Swiss albino mouse at 200 mg/kg, po after 90 mins relative to control. Format: functional. The following applies: 1.5 h. The essentials:
as §1

Data set [12] concerns Mus musculus. Kind of data set: Antiinflammatory activity against carrageenan-induced paw edema in Swiss albino mouse assessed as swelling thickness at 25 mg/kg, po after 90 mins. The class given is functional. The essentials: as §1
The test system of data set [13] is Mus musculus. In words: Inhibition of carrageenan-induced paw edema in Swiss albino mouse at 200 mg/kg, po after 180 mins relative to control. The class given is functional. The note with it: 3 h. The essentials: as §1
Data set [14] has as its system Mus musculus. In words: Analgesic activity against p-benzoquinone-induced abdominal constriction in Swiss albino mouse assessed as number of writhings at 100 mg/kg, po. The class given is functional, Abdomen. The method, boiled down: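 Test samples given orally in 0.5% CMC; vehicle to controls. 60 min later, 2.5% (v/v) p-benzoquinone in distilled water, 0.1 ml/10 g, given i.p. Mice housed singly; writhes counted for 15 min starting 5 min after injection. Activity is % change from vehicle controls. n = 6; mean ± SEM.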

For data set [15], the system named is Mus musculus. In words: Acute toxicity in Swiss albino mouse assessed as lethal effect at 100 mg/kg/day, po after 72 hrs. Format: organism-based. The following applies: in vivo. Further details: route oral. The essentials:
(§4)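 Oral single dose suspended in 0.5% carboxymethylcellulose, given after a 24 h fast; food and water returned 1 h after dosing. Vehicle-only controls. Mice observed at 1 h, then once daily for 72 h, for toxic signs and mortality.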

The test system of data set [16] is Mus musculus. Kind of data set: Inhibition of p-benzoquinone-induced writhing in Swiss albino mouse at 50 mg/kg, po relative to control. The class given is functional. The essentials:
as §3
In general terms: Writhing tests count abdominal constrictions after an irritant is injected.

Data set [17] relates to Mus musculus. In words: Gastric-ulcerogenic effect in Swiss albino mouse assessed as lesions at 50 mg/kg, po. The class given is functional, organism-based. Further details: dose 50 mg/kg. The essentials:
as §2

For data set [18], the system named is Mus musculus. In words: Antiinflammatory activity against carrageenan-induced paw edema in Swiss albino mouse assessed as swelling thickness at 25 mg/kg, po after 360 mins. The class given is functional. The method, boiled down:
as §1

For data set [19], the system named is Mus musculus. In words: Acute toxicity in Swiss albino mouse assessed as lethal effect at 25 mg/kg/day, po after 72 hrs. Set-up: route oral. The note with it: in vivo. Format: organism-based. The essentials: as §4
For data set [20], the system named is Mus musculus. In words: Antiinflammatory activity against carrageenan-induced paw edema in Swiss albino mouse assessed as swelling thickness at 200 mg/kg, po after 270 mins. The class given is functional. The method, boiled down:
as §1

Data set [21] deals with Mus musculus. Kind of data set: Inhibition of p-benzoquinone-induced writhing in Swiss albino mouse at 100 mg/kg, po relative to control. Format: functional. The method, boiled down: as §3
Data set [22] relates to Mus musculus. In words: Inhibition of carrageenan-induced paw edema in Swiss albino mouse at 25 mg/kg, po after 180 mins relative to control. The class given is functional. The note with it: 3 h. The essentials: as §1
Data set [23] concerns Mus musculus. In words: Inhibition of carrageenan-induced paw edema in Swiss albino mouse at 100 mg/kg, po after 270 mins relative to control. The note with it: 4.5 h. Format: functional. The method, boiled down: as §1
Data set [24] concerns Mus musculus. Kind of data set: Antiinflammatory activity against carrageenan-induced paw edema in Swiss albino mouse assessed as swelling thickness at 100 mg/kg, po after 180 mins. Format: functional. The method, boiled down: as §1

SMILES strings stand for the structures. The source made the active and inactive calls. The rule behind the calls is not given here.

`CCS(=O)(=O)c1nc(-c2ccccc2Cl)n[nH]1`: the inhibition in vivo at 50 mg/kg in the data set with Mus musculus [1] amounted to 36.1%; in the data set on Mus musculus [6], 39.7%; in the data set on Mus musculus [16] it was 54.5%. Moreover, the inhibition in vivo at 25 mg/kg in the data set on Mus musculus [2] turned out to be 8.8%; in the data set with Mus musculus [10], 25.7%; in the data set with Mus musculus [22], 8.4%. In addition, the Activity with Mus musculus [3] was 59.1 10^-2mm; in the data set with Mus musculus [4] it was 41.4 10^-2mm; with Mus musculus [5], 45.8 10^-2mm; in the data set on Mus musculus [8], 38.5 10^-2mm; with Mus musculus [12], 47.2 10^-2mm; in the data set on Mus musculus [14] it was 23.4. Further, the Activity entry in the data set on Mus musculus [15] is given as “Non-toxic”; with Mus musculus [18] it was 61.5 10^-2mm; with Mus musculus [19], “Non-toxic”; with Mus musculus [20], 51.9 10^-2mm; in the data set on Mus musculus [24] it was 33.8 10^-2mm. Besides, the outcome with Mus musculus [7] and with Mus musculus [17] was Active. In addition, the inhibition in vivo at 100 mg/kg is 44% with Mus musculus [9], 50.5% in the data set on Mus musculus [21] and 40.5% with Mus musculus [23]. Also, the inhibition in vivo at 200 mg/kg in the data set on Mus musculus [11] is 18.9%; in the data set with Mus musculus [13] it was 22.9%.
